Shown are actives, neighbours in structure and some others; about 1.1% of the full set was active somewhere.
SKN-1 inh – suppressors of acrylamide-induced Pgst-4::GFP reporter in worms, primary screen, SKN-1 inhibitor project, whole organism, uHTS, GFP/RFP fluorescence ratio, strain VP596; C. elegans VP596 Pgst-4::GFP/RFP ratio, 24 h; inhibition, % at 21.8 µM; hit rate 0.49% among 360,000;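 active means interference check ratio from 0.5 to 1.5 plus GFP to RFP signal ratio inhibition reaching or exceeding a fixed threshold, cut at about 30% in these data, passing the limit was not always enough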
MT1-MMP act inh – blockers of MT1-MMP proenzyme processing, primary screen, HT1080 RFP-PRO-GFP cells, GFP/RFP fluorescence; Matrix metalloproteinase-14 (Homo sapiens), P50281; GFP/RFP ratio fluorescence, overnight; percent of plate control window, DMSO zero; GFP/RFP ratio change, % at 20 µM; hit rate 0.061% among 360,000;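 active means GFP/RFP ratio change of at least 30% with cell ATP level not reduced by more than half and red fluorescence within 50% of control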
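Assay system – RFP-PRO-GFP reporter HT1080 cells · Compound dosing – single dose of 20 µM compound, 1% DMSO final · Incubation – overnight compound exposure at 37 °C · Measure – GFP/RFP fluorescence ratio · Benchmarks – DMSO wells and RFP-L50D-GFP cells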
GC-B act – human GC-B receptor activators, primary screen, HEK293 GC-B cells, cGMP TR-FRET, EC30 CNP; Atrial natriuretic peptide receptor 2 (Homo sapiens), P20594; 0% at EC30 CNP, 100% saturating CNP; activation, % at 10 µM; hit rate 0.11% among 370,000; AID 1920062, 2024;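 active means activation at 10 µM reaching about 35% in either raw or pattern-adjusted values, limit read from the data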
GC-A act – GC-A stimulated cGMP production enhancers – HEK293 GC-A cells, cGMP TR-FRET, EC30 ANP, primary screen | Atrial natriuretic peptide receptor 1 (Homo sapiens), P16066 | 0% at EC30 ANP, 100% saturating ANP | activation, % at 10 µM | hit rate 0.14% among 370,000; in the data active means activation above about 40%
A1 inh – caspase 3/7 activation in MEF A1-2A-BIM cells, primary screen, A1 inhibitor project, cell-based, luminescence, HTS; Caspase-Glo 3/7 luminescence, 3 h; percent of clofoctol response, vehicle zero; caspase activation, % (no concentration beside the values); hit rate 0.066% among 330,000;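 active means over half of replicate activation scores above 10%, or exactly half above 10 with the replicate mean above 10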
TbMetRS inhib – T. brucei MetRS inhibitors, primary screen, biochemical, luminescence; methionyl-tRNA synthetase (Trypanosoma brucei brucei); purified T. brucei MetRS, ATP depletion, Kinase-Glo luminescence; inhibition, % at 11.9 µM; hit rate 0.4% among 360,000; AID 624268, 2012;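 active means inhibition above a per-plate cutoff of the control wells' mean inhibition plus 3 SD, cut at about 5.5% in these data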;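 further: 0% = DMSO wells median and 100% = median of wells with control inhibitor compound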
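Test system – parasite MetRS enzyme · Reagent – substrates ATP, L-methionine and bulk Escherichia coli tRNA · Doses – 11.9 µM compound single dose, 0.9% DMSO · Times – 15 min enzyme-compound preincubation, 2 h reaction, 10 min detection, 25 °C · Signal – Kinase-Glo luminescence, ATP depletion format · Controls – DMSO-only wells as low control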
Tb MetRS conf – T. brucei MetRS inhibitors, confirmation, biochemical, luminescence; hit rate 93% among 1,400; T. brucei MetRS enzyme, luminescence (ATP depletion); shares compounds with TbMetRS inhib; inhibition, % at 11.9 µM; in the data active means inhibition above about 7%
Jurkat tox – Jurkat T cell cytotoxicity, cytotoxicity control for T. brucei MetRS inhibitor project, luminescence, high throughput; inhibition, % at 8.3 µM; shares compounds with TbMetRS inhib; Jurkat cells viability, ATP luminescence; hit rate 12% among 1,400; AID 624413, 2012; in the data active means inhibition above about 15%;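 further: 0% = vehicle and 100% = reference inhibitor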
TbMetRS FP orth – T. brucei MetRS inhibitors, orthogonal assay for T. brucei MetRS inhibitor project, biochemical, fluorescence polarization; shares compounds with TbMetRS inhib; purified T. brucei MetRS; inhibition, % at 11.9 µM; hit rate 44% among 1,400; in the data active means inhibition above about 17%;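 further: 0% = vehicle wells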
* hit, by the source's call.

Screening C=CCn1c(SCc2c(Cl)cccc2Cl)nnc1-c1cccc(C)c1 returned GC-B act 3 and GC-A act -6.
Screening CCOc1ccc(/C=C2\SC(=S)N(NS(=O)(=O)c3ccccc3)C2=O)cc1OC returned SKN-1 inh -2, MT1-MMP act inh 2, GC-B act 1, GC-A act 3, A1 inh 0 and TbMetRS inhib 0.
Screening COc1ccc(OCc2nnc(SCc3ccc(C(=O)O)cc3)o2)cc1 returned SKN-1 inh -4, MT1-MMP act inh 1, GC-B act -2, GC-A act -6, A1 inh -1 and TbMetRS inhib 0.
c1ccc(CCNc2ncnc3ccccc23)cc1 was read as SKN-1 inh 8, MT1-MMP act inh -13, GC-B act 6, GC-A act 3, A1 inh -2 and TbMetRS inhib -1.
`c1ccc2[nH]c(NCc3ccc4c(c3)OCO4)nc2c1` gave SKN-1 inh 3, MT1-MMP act inh -4, GC-B act 2, GC-A act 0, A1 inh -4, TbMetRS inhib 18*, Tb MetRS conf 30*, Jurkat tox 3 and TbMetRS FP orth 14.
For COc1ccccc1C(=O)NCCc1nc2ccccc2[nH]1 the results were SKN-1 inh -2, MT1-MMP act inh 5, GC-B act -11, GC-A act -4, A1 inh 0 and TbMetRS inhib 1.
O=C(CCCSc1nc2ccccc2[nH]1)NCc1ccccc1Cl was read as SKN-1 inh 5, MT1-MMP act inh -3, GC-B act 1, GC-A act 2, A1 inh -1, TbMetRS inhib 10*, Tb MetRS conf 17*, Jurkat tox 7 and TbMetRS FP orth 6.
CCn1c(C)cc2c(c1=O)C(c1ccccc1)C(C(=O)OC)=C(N)O2 (stereo not drawn) was read as SKN-1 inh 9, MT1-MMP act inh -7, GC-B act -1, GC-A act -1, A1 inh 1 and TbMetRS inhib 0.
CC(C)OCCCNc1ncnc2c1[nH]c1ccccc12 was read as SKN-1 inh 12, MT1-MMP act inh 3, GC-B act 9, GC-A act 3, A1 inh 0, TbMetRS inhib 74*, Tb MetRS conf 87*, Jurkat tox 38* and TbMetRS FP orth 64*.
Screening Cc1[nH]c2ccccc2c1C(=O)C(=O)N1CCN(c2ccccc2Cl)CC1 returned SKN-1 inh -5, MT1-MMP act inh 5, GC-B act -1, GC-A act 4, A1 inh 0, TbMetRS inhib 9.0*, Tb MetRS conf 28*, Jurkat tox -4 and TbMetRS FP orth 15.
O=C(CSc1nc2ccccc2[nH]1)NC1CCS(=O)(=O)C1 (stereo not drawn) was read as SKN-1 inh -5, MT1-MMP act inh 5, GC-B act 1, GC-A act 5, A1 inh 0, TbMetRS inhib 9.3*, Tb MetRS conf 18*, Jurkat tox 6 and TbMetRS FP orth -3.

Screening results: PubChem, several laboratories
